Measurements from ChEMBL document CHEMBL5143741, “Design, Synthesis, and Biological Activity of New CB2 Receptor Ligands: from Orthosteric and Allosteric Modulators to Dualsteric/Bitopic Ligands” (J Med Chem, 2022).
Activity calls are given as the source filed them.

Legend:
Cannabinoid receptor 1 [1] = target: T1, Cannabinoid receptor 1 (Homo sapiens, UniProt P21554); experiment: Displacement of [3H]-CP55,940 from human CB1R expressed in CHO-K1 cell membranes incubated for 2 hrs by liquid scintillation spectrometry relative to CP55,940; conditions: Membrane
Method in brief: (§1)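 Membranes from CHO-K1 cells stably expressing hCB1R or hCB2R (50 μg protein) incubated with 1 nM [3H]CP55,940 and compound (0.10 nM–10 μM) in Tris binding buffer with 0.1% BSA, pH 7.4, for 120 min at 37 °C. Bound ligand filtered on GF/B and counted by liquid scintillation. Nonspecific binding defined with 1 μM unlabelled CP55,940; three-parameter fit; n = 3 in duplicate.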

Cannabinoid receptor 2 [2] = target: T2, Cannabinoid receptor 2 (Homo sapiens, UniProt P34972); experiment: Agonist activity at human CB2 receptor expressed in CHO-K1 cells assessed as inhibition of froskolin-stimulated cAMP accumulation incubated for 90 mins by HitHunter chemiluminescence based assay; assay type: functional, cell-based
Method in brief: (§2)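 HitHunter assay in DiscoveRx CHO-K1 hCB2R cells, seeded overnight in Opti-MEM with 1% FBS, then put in assay buffer. Cells cotreated at 37 °C for 90 min with 10 μM forskolin and ligand (0.10 nM–10 μM). cAMP antibody/detection solutions added for 60 min at room temperature, then solution A for 180 min, then chemiluminescence read.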

Cannabinoid receptor 2 [3] = target: T2, Cannabinoid receptor 2; experiment: Agonist activity at human CB2 receptor expressed in CHO-K1 cells assessed as enhancement of beta arrestin-2 recruitment at 10 uM incubated for 90 mins by HitHunter chemiluminescence based assay relative to CP55,940; assay type: functional, cell-based
Method in brief: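 PathHunter beta-arrestin2 recruitment in DiscoveRx CHO-K1 cells stably expressing hCB2R, seeded overnight in Opti-MEM with 1% FBS at 37 °C. Ligands (0.10 nM–10 μM) added for 90 min at 37 °C, then detection solution 60 min at room temperature and chemiluminescence read. Data expressed as % CP55,940 response and fitted by three-parameter nonlinear regression; n = 6 independent experiments in triplicate.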

Cannabinoid receptor 2 [4] = target: T2, Cannabinoid receptor 2; experiment: Agonist activity at human CB2 receptor expressed in CHO-K1 cells assessed as inhibition of froskolin-stimulated cAMP accumulation at 10 uM incubated for 90 mins by HitHunter chemiluminescence based assay relative to CP55,940; assay type: functional, cell-based
Method in brief: as §2, with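 “read. Response given as % CP55,940; three-parameter fit; n = 6 in triplicate.” for “read.”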

Cannabinoid receptor 2 [5] = target: T2, Cannabinoid receptor 2; experiment: Displacement of [3H]-CP55,940 from human CB2R expressed in CHO-K1 cell membranes assessed as inhibition constant incubated for 2 hrs by liquid scintillation spectrometry; parameters: species or system Membrane
Cannabinoid receptor 1 [6] = target: T1, Cannabinoid receptor 1; experiment: Displacement of [3H]-CP55,940 from human CB1R expressed in CHO-K1 cell membranes assessed as inhibition constant incubated for 2 hrs by liquid scintillation spectrometry analysis; parameters: species or system Membrane
Cannabinoid receptor 2 [7] = target: T2, Cannabinoid receptor 2; experiment: Displacement of [3H]-CP55,940 from human CB2R expressed in CHO-K1 cell membranes incubated for 2 hrs by liquid scintillation spectrophotometry relative to CP55,940; conditions: Membrane; method in brief: as §1
Cannabinoid receptor 2 [8] = target: T2, Cannabinoid receptor 2; experiment: Agonist activity at human CB2 receptor expressed in CHO-K1 cells assessed as enhancement of beta arrestin-2 recruitment incubated for 90 mins by […] chemiluminescence based assay; assay type: functional, cell-based
Method in brief: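 PathHunter beta-arrestin2 recruitment in DiscoveRx CHO-K1 cells stably expressing hCB2R, seeded overnight in Opti-MEM with 1% FBS at 37 °C. Ligands (0.10 nM–10 μM) added for 90 min at 37 °C, then detection solution 60 min at room temperature and chemiluminescence read.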

HMC3 [9] = experiment: Antiinflammatory activity in LPS/TNFalpha-induced HMC3 cells assessed as decrease in IL-6 release at 1 uM pretreated with compound for 1 hr followed by LPS/TNFalpha stimulation and measured after 24 hrs by ELISA; assay type: functional, cell-based; conditions: Homo sapiens, time 25.0 hrs
Method in brief: (§3)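 HMC3 human microglia in high-glucose DMEM with 10% FBS, pretreated 1 h with compound (100 nM–10 μM), then stimulated with LPS (10 μg/mL) plus TNFα (50 ng/mL) for 24 h. IL-6 or IL-10 in the medium measured by ELISA. SR144528 (1 μM) added 15 min before agonist where used; JWH133 served as positive control. n = 3 in duplicate; ANOVA with Tukey test.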

Mus musculus [10] = experiment: Antinociceptive activity against oxaliplatin-induced neuropathic pain in CD-1 albino mouse assessed as decrease in neuropathic pain at 20 mg/kg, po measured after 15 to 60 mins by cold plate assay; assay type: functional; parameters: scale not given: the % may be the effect or the level left; conditions: time 15-60 min
Method in brief: (§4)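 Male CD-1 mice (22–25 g) given oxaliplatin 2.4 mg/kg i.p. in 5% glucose on days 1–2, 5–9 and 12–14. On day 15 compound given orally at 1, 5 or 20 mg/kg in 1% carboxymethylcellulose. Cold plate held at 4 °C; latency to paw licking or lifting recorded (cut-off 60 s) at 15, 30, 45, 60 and 75 min. 16 mice per group over 2 experimental sets.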

HMC3 [11] = experiment: Antiinflammatory activity in LPS/TNFalpha-induced HMC3 cells assessed as increase in IL-10 release at 1 uM pretreated with compound for 1 hr followed by LPS/TNFalpha stimulation and measured after 24 hrs by ELISA; assay type: functional, cell-based; conditions: Homo sapiens, time 25.0 hrs; method in brief: as §3
BV-2 [12] = experiment: Antiinflammatory activity in LPS-induced mouse microglial BV-2 cells assessed as increase in IL-10 release at 1 uM preincubated for 1 hr followed by LPS-stimulation and measured after 4 hrs by ELISA; assay type: functional, cell-based; conditions: time 5.0 hrs
Method in brief: (§5)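 Murine BV2 microglia given 1 μM compound 1 h before LPS (5 μg/mL), then stimulated 4 h. IL-6 or IL-10 in the medium measured by ELISA (pg/mL). Where used, SR144528 (1 μM) added 15 min before agonist. n = 3 independent experiments in duplicate; one-way ANOVA with Tukey test.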

Cannabinoid receptor 2 [13] = target: T2, Cannabinoid receptor 2; experiment: Agonist activity at human CB2 receptor expressed in CHO-K1 cells assessed as inhibition of froskolin-stimulated cAMP accumulation incubated for 90 mins in presence of SR144528 by HitHunter chemiluminescence based assay; assay type: functional, cell-based
Method in brief: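 Forskolin (10 μM)-stimulated cAMP HitHunter assay in CHO-K1 hCB2R cells, 90 min at 37 °C. Ligand at 0.1 nM–10 μM given at the same time as a fixed 100 nM SR144528. Data given as % CP55,940; three-parameter fit; 3–6 independent experiments in triplicate.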

[14] = Cytotoxicity against LPS/TNFalpha-induced HMC3 cells assessed as reduction in cell viability at 1 uM pretreated with compound for 1 hr followed by LPS/TNFalpha stimulation and measured after 24 hrs by MTT assay; assay type: toxicity, cell-based; conditions: human, hmc3, 25 h
Method in brief: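 HMC3 microglial cells exposed to compound at 100 nM, 1 μM and 10 μM; viability read by MTT reduction. n = 3 independent experiments in triplicate; one-way ANOVA with Tukey test.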

Cannabinoid receptor 2 [15] = target: T2, Cannabinoid receptor 2; experiment: Agonist activity at human CB2 receptor expressed in CHO-K1 cells assessed as inhibition of froskolin-stimulated cAMP accumulation incubated for 90 mins in presence of EC-21a by HitHunter chemiluminescence based assay; assay type: functional, cell-based
Mus musculus [16] = experiment: Antinociceptive activity against oxaliplatin-induced neuropathic pain in po dosed CD-1 albino mouse assessed as decrease in neuropathic pain measured upto 75 min by cold plate assay; assay type: functional, organism-based; conditions: DDE = dose-dependent effect; method in brief: as §4
Cannabinoid receptor 2 [17] = target: T2, Cannabinoid receptor 2; experiment: Agonist activity at human CB2 receptor expressed in CHO-K1 cells assessed as inhibition of froskolin-stimulated cAMP accumulation at 50 nM incubated for 90 mins in presence of EC-21a by HitHunter chemiluminescence based assay relative to CP55,940; assay type: functional, cell-based
BV-2 [18] = experiment: Antiinflammatory activity in LPS-induced mouse microglial BV-2 cells assessed as decrease in IL-6 release at 1 uM preincubated for 1 hr followed by LPS-stimulation and measured after 4 hrs by ELISA; assay type: functional, cell-based; conditions: time 5.0 hrs; method in brief: as §5
Cannabinoid receptor 2 [19] = target: T2, Cannabinoid receptor 2; experiment: Agonist activity at human CB2 receptor expressed in CHO-k1 cells assessed as inhibition of froskolin-stimulated cAMP accumulation at 5 nM incubated for 90 mins in presence of EC-21a by HitHunter chemiluminescence based assay relative to CP55,940; assay type: functional, cell-based

T1 sequence (P21554 whole entry): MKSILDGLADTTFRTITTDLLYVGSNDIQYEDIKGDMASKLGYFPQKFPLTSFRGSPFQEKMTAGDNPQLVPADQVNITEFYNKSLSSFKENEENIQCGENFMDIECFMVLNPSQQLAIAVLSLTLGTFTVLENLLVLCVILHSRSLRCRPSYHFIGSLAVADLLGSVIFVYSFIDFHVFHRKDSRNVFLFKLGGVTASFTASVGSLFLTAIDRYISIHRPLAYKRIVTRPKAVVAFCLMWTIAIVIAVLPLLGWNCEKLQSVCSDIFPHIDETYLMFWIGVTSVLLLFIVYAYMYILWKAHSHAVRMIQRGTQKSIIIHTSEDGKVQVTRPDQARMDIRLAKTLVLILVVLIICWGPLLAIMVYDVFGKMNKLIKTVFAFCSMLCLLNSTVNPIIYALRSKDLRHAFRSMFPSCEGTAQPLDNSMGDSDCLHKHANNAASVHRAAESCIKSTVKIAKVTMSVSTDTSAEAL
T2 sequence (P34972 whole entry): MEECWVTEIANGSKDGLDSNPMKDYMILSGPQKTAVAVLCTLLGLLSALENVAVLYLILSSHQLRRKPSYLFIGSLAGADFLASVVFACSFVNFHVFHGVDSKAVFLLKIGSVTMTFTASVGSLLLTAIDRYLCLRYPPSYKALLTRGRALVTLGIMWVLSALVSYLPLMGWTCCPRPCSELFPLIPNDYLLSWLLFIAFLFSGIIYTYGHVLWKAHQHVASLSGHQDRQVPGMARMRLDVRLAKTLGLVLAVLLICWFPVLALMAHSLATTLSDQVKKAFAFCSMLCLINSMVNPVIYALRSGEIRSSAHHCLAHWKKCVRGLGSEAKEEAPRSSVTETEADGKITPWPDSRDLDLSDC

SMILES	EC50 (Cannabinoid receptor 2 [2])	Emax (Cannabinoid receptor 2 [3]; filed as agonist)	Ki (Cannabinoid receptor 2 [5])	Ki (Cannabinoid receptor 1 [6])	EC50 (Cannabinoid receptor 2 [8])	Emax (Cannabinoid receptor 2 [4])	Emin (Cannabinoid receptor 1 [1]; filed as agonist)	Emin (Cannabinoid receptor 2 [7]; filed as agonist)	other results
Cc1c(Br)cc(C(=O)NC2CCCCCC2)c(=O)n1Cc1ccc(F)cc1	0.02 µM	45%	0.007 µM	0.00079 µM	0.063 µM				Emin (Cannabinoid receptor 1 [1]): 29%; Emax (Cannabinoid receptor 2 [4]; filed as agonist): 76%; Emin (Cannabinoid receptor 2 [7]): 13%
Cc1c(Br)cn(Cc2cn(CCCCCn3c(C)c(Br)cc(C(=O)NC4CCCCCC4)c3=O)nn2)c(=O)c1NC(=O)C1CCCCCC1	> 10 µM	41%			> 10 µM	22%			
Cc1c(Br)cn(Cc2cn(CCCn3c(C)c(Br)cc(C(=O)NC4CCCCCC4)c3=O)nn2)c(=O)c1NC(=O)C1CCCCCC1	> 10 µM	53%			0.56 µM	21%			
Cc1c(Br)cn(CCCc2cn(CCCn3c(C)c(Br)cc(C(=O)NC4CCCCCC4)c3=O)nn2)c(=O)c1NC(=O)C1CCCCCC1	> 10 µM	46%			> 10 µM	21%			
Cc1c(Br)cn(Cc2ccc(F)cc2)c(=O)c1NC(=O)C1CCCCCC1	> 10 µM		0.019 µM	> 10 µM	> 10 µM	2.5%	103%	130%	Emax (Cannabinoid receptor 2 [3]): 1.4%
Cc1c(Br)cn(CCCc2cn(CCCCCn3c(C)c(Br)cc(C(=O)NC4CCCCCC4)c3=O)nn2)c(=O)c1NC(=O)C1CCCCCC1	0.073 µM		0.0014 µM	> 10 µM	> 10 µM		89%	40%	Activity (HMC3 [9]): Active; Activity (Mus musculus [10]): 100%; Emax (Cannabinoid receptor 2 [3]): 30%; Activity (HMC3 [11]): Active; Activity (BV-2 [12]): Active; EC50 (Cannabinoid receptor 2 [13]): 0.061 µM; Emax (Cannabinoid receptor 2 [4]; filed as agonist): 52%; Activity [14]: Non-Toxic; EC50 (Cannabinoid receptor 2 [15]): 0.0022 µM; Activity (Mus musculus [16]): Dde; EC50 (Cannabinoid receptor 2 [17]): 0.008 µM; Activity (BV-2 [18]): Active
CCCCCCC(C)(C)c1ccc([C@@H]2C[C@H](O)CC[C@H]2CCCO)c(O)c1									Emin (Cannabinoid receptor 1 [1]): 0%; Emin (Cannabinoid receptor 2 [7]): 0%
Cc1nc(OCCCCCn2cc(CCCn3cc(Br)c(C)c(NC(=O)C4CCCCCC4)c3=O)nn2)c(C(=O)NC2CCCCCC2)cc1Br	0.008 µM	43%	0.0019 µM	> 10 µM	> 10 µM	38%	95%	52%	Emax (Cannabinoid receptor 2 [13]): 39%; Emax (Cannabinoid receptor 2 [15]): 20%; Emax (Cannabinoid receptor 2 [17]): 38%; Emax (Cannabinoid receptor 2 [19]): 29%
